ChEMBL document CHEMBL4513216, “Probing the Open Global Health Chemical Diversity Library for Multistage-Active Starting Points for Next-Generation Antimalarials” (ACS Infect Dis, 2020)

experiment: Toxicity liver stage against HepG2, at 10uM; type: cell-based; set-up: test concentration 10 uM, cell line HepG2-A16-CD81EGFP; details: human, HepG2-A16-CD81EGFP cells; read-out: INHIBITION
Outline: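 Uninfected HepG2-A16-CD81EGFP cells, 3 × 10^3 per well, 1536-well, plated on prespotted compound at 10 μM final, parasite-free screening media added to match infected plates; puromycin 10 μM positive, DMSO 0.5% negative; run in parallel with 48 h PbLuc assay at 37 °C, 5% CO2; viability by CellTiter-Glo luminescence, normalized to controls.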

Q: For `CCN1CCc2c(c(COC)nn2C)C1`, which cytotoxicity at 10 µM is on record?
A: 5.09%

Q: With `CN1C(=O)CCCC12CCCN(C(=O)c1ccoc1)C2` (stereo unspecified) as the compound, how does the cytotoxicity at 10 µM read?
A: -4.04%

Q: Which cytotoxicity at 10 µM does the source give for `Cc1nn(C)c(=O)c2nn(-c3ccc(Cl)cc3)c(C)c12` here?
A: -4.18%

Q: With `O=S(=O)(Cc1ccc(Br)cc1)NCCO` as the compound, how does the cytotoxicity at 10 µM read?
A: 6.73%

Q: For `CN(C)C(=O)C1(c2cnccn2)CCCN1C(=O)Cc1ccccc1` (stereo unspecified), which cytotoxicity at 10 µM is on record?
A: 0.225%

Q: Which cytotoxicity at 10 µM does the source give for `CC(C)c1nccn1-c1nccnc1C1CCCN1Cc1ccccc1` (stereo unspecified) here?
A: -0.943%

Q: For `Fc1cccc(CN2CCC(c3noc(-c4ccncc4)n3)CC2)c1F`, which cytotoxicity at 10 µM is on record?
A: -6.21%

Q: Which cytotoxicity at 10 µM does the source give for `O=C1CCCN1CCN1CCCCC1Cn1cccn1` (stereo unspecified) here?
A: 12.9%

Q: For `COc1c(C)cnc(CSc2nnc(N)s2)c1C`, which cytotoxicity at 10 µM is on record?
A: 10.1%

Q: Which cytotoxicity at 10 µM does the source give for `CCCc1nc(CN(C)CC2CCN(CCO)CC2)no1` here?
A: 2.64%

Q: For `COCc1ccc(CNC(=O)CN2CCc3ccccc32)cc1`, which cytotoxicity at 10 µM is on record?
A: 6.68%

Q: Which cytotoxicity at 10 µM does the source give for `Cc1cc(NS(=O)(=O)c2ccc(Cl)s2)ccc1-n1cccc1C(=O)O` here?
A: 3.2%

Q: With `Cc1cc(C(=O)N2CCOC(c3nc(C)n[nH]3)C2)[nH]n1` (stereo unspecified) as the compound, how does the cytotoxicity at 10 µM read?
A: -11.7%

Q: For `Cc1cc2c(cc1NC(=O)NCC(C)C)OCO2`, which cytotoxicity at 10 µM is on record?
A: 1.01%

Q: Which cytotoxicity at 10 µM does the source give for `O=C(CCC(=O)c1cccs1)NC1(C(=O)NCC2CC2)CCCC1` here?
A: -10.6%

Q: Which cytotoxicity at 10 µM does the source give for `Cc1ccc(C(=O)NCCCNS(C)(=O)=O)c(=O)[nH]1` here?
A: -15.3%

Q: With `CCC(CNC(=O)c1ccc(=O)[nH]n1)N1CCc2ccccc2C1` (stereo unspecified) as the compound, how does the cytotoxicity at 10 µM read?
A: -7.9%

Q: For `CCS(=O)(=O)N1CCN(CC2CC2)c2ncccc2C1`, which cytotoxicity at 10 µM is on record?
A: 7.97%

Q: For `O=C1COC2(COCCN(c3cnccn3)C2)CN1c1cccc(F)c1` (stereo unspecified), which cytotoxicity at 10 µM is on record?
A: -104%

Q: Which cytotoxicity at 10 µM does the source give for `COC[C@@H]1CCC[C@@]12CN(C(=O)N(C)C)CCO2` here?
A: -102%

Q: With `CC(C)NC(=O)N1CCCC(c2nnc(CN3CCOCC3)n2C)C1` (stereo unspecified) as the compound, how does the cytotoxicity at 10 µM read?
A: -0.392%

Q: Which cytotoxicity at 10 µM does the source give for `CC(c1ccccn1)N(C)Cc1ccc(-n2cncn2)cc1` (stereo unspecified) here?
A: 5.33%

Q: Which cytotoxicity at 10 µM does the source give for `Cc1cc(C)n(C2CCN(Cc3c(-c4cc(C)on4)nn(C)c3Cl)C2)n1` (stereo unspecified) here?
A: 3.84%

Q: For `c1ccc(CCCC2CN(Cc3ncc[nH]3)CCO2)cc1` (stereo unspecified), which cytotoxicity at 10 µM is on record?
A: -3.83%

Q: Which cytotoxicity at 10 µM does the source give for `CC(C)[C@H](NC(=O)c1cccc(CCC(C)(C)O)c1)C(N)=O` here?
A: -0.471%

Q: Which cytotoxicity at 10 µM does the source give for `Cc1cc(N2CCCC3(CN(C)C(=O)O3)C2)c2cc3c(cc2n1)OCO3` (stereo unspecified) here?
A: -5.05%

Q: Which cytotoxicity at 10 µM does the source give for `COc1ccccc1CN(C)C(=O)CN1C(=O)OC[C@@H]1c1ccccc1` here?
A: -43.6%

Q: For `Nc1nccc(NCc2cc3n(n2)CCCN(C(=O)C2CCC2)C3)n1`, which cytotoxicity at 10 µM is on record?
A: -6.49%

Q: For `CSCC[C@H](N)C(=O)NCc1cc2n(n1)CCCN(C(=O)C1CCC1)C2`, which cytotoxicity at 10 µM is on record?
A: -12.9%

Q: Which cytotoxicity at 10 µM does the source give for `CC(=O)N1CCN(c2cc(-c3ccccc3)nc3c(C)c(C)nn23)CC1` here?
A: -13.1%

Q: With `COc1ccccc1CC(=O)N1CC[C@@]2(CCCO2)[C@@H](OC)C1` as the compound, how does the cytotoxicity at 10 µM read?
A: 11.7%

Q: For `CC(C)c1nccn1C1CCCN(C(=O)c2cnn(C)c2C2CC2)C1` (stereo unspecified), which cytotoxicity at 10 µM is on record?
A: -5.5%

Q: For `O=C(CCN1C(=O)CCC1=O)Nc1cnn(-c2ccccc2Cl)c1`, which cytotoxicity at 10 µM is on record?
A: -9.56%

Q: For `CCc1[nH]ncc1C(=O)N1CCCC(n2ccnc2C(C)C)C1` (stereo unspecified), which cytotoxicity at 10 µM is on record?
A: 2.43%

Q: Which cytotoxicity at 10 µM does the source give for `CCOc1cccc2c1OCC(C(=O)NS(=O)(=O)Cc1ccccc1)=C2` here?
A: -7.22%

Q: Which cytotoxicity at 10 µM does the source give for `COc1ccc(C(=O)N2CCCC(C)C2)cc1F` (stereo unspecified) here?
A: -11.6%

Q: For `Cc1ccc(OCC(O)CN2CCC(Cn3cccn3)CC2)cc1` (stereo unspecified), which cytotoxicity at 10 µM is on record?
A: -16%

Q: Which cytotoxicity at 10 µM does the source give for `Cc1nc(CNCC2CCCN2c2cccnn2)no1` (stereo unspecified) here?
A: -1.59%

Q: Which cytotoxicity at 10 µM does the source give for `O[C@@H]1CN(Cc2ccc(F)cc2)CC[C@H]1NCc1ccccn1` here?
A: -2.83%

Q: With `CCN1C[C@H]2C3(CCN(C(=O)NC(C)C)CC3)CC[C@@]2(C(=O)N(C)C)C1` as the compound, how does the cytotoxicity at 10 µM read?
A: -109%

Q: Which cytotoxicity at 10 µM does the source give for `CCN1CCC12CCN(C(=O)c1cc(C)on1)C2` (stereo unspecified) here?
A: 5.71%

Q: With `CN(C)C(=O)CN1CCC2(CCN(CC3CC3)CC2)C1=O` as the compound, how does the cytotoxicity at 10 µM read?
A: -3.69%

Q: Which cytotoxicity at 10 µM does the source give for `O=C(c1ccccn1)N1CCC2(CCCN(c3nncs3)C2)C1` (stereo unspecified) here?
A: -111%

Q: With `CN1CCC(N2CCC(C(=O)N(C)C)CC2)CC1` as the compound, how does the cytotoxicity at 10 µM read?
A: -1.82%

Q: For `Cn1cc(C(=O)NCc2cncc3c2CCN(CC2CC2)C3)cn1`, which cytotoxicity at 10 µM is on record?
A: -103%

Q: With `N#Cc1cccc(C(=O)N2C[C@@H]3CC[C@H]2CN(C(=O)C2CCC2)C3)c1` as the compound, how does the cytotoxicity at 10 µM read?
A: -2.5%
